Nine compounds from ChEMBL document CHEMBL1140235, “Novel 4-(4-aryl)cyclohexyl-1-(2-pyridyl)piperazines as Delta(8)-Delta(7) sterol isomerase (emopamil binding protein) selective ligands with antiproliferative activity” (J Med Chem, 2008) can be followed below.

Structures are written as SMILES. A value given as a limit tells only on which side of the number the result lay.

Experiment [1] deals with T1, 3-beta-hydroxysteroid-Delta(8),Delta(7)-isomerase (Cavia porcellus, UniProt Q60490).
T1 sequence (Q60490 whole entry): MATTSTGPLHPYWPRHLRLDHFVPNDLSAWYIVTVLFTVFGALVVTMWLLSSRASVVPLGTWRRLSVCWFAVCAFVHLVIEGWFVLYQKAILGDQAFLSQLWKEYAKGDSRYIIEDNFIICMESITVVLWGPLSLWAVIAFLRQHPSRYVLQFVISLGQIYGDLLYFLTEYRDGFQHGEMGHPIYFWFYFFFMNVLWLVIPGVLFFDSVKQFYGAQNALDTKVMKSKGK
Nature of the experiment: Displacement of [3H](-)-(S)-emopamil from EBP in guinea pig liver membrane. The class given is cell membranes. The essentials: (§1)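 Radioligand displacement run by previously published methods, EBP per Moebius and σ1/σ2 per Matsumoto. Tissues from male Dunkin guinea pigs and Wistar Hannover rats (250–300 g). IC50 from six to nine drug concentrations in two or three experiments, samples in duplicate.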
Background: Displacement assays read how much labelled ligand stays bound in the presence of the test substance.

The subject of experiment [2] is PC-3. The experiment is described as follows: Antiproliferative activity against human PC3 cells expressing EBP after 48 hrs by MTT assay. It counts as functional, cell-based. The essentials: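 MTT read-out at 48 h in PC-3 cells grown in RPMI 1640 with 10% FBS, 2 mM glutamine, penicillin/streptomycin, 37 °C, 5% CO2. 10 000 cells/well seeded day 1, drugs added day 2 over 1–100 µM (150 or 300 µM for some references). Solvent controls included. MTT 0.5 mg/mL for 3 h, formazan dissolved in DMSO, absorbance at 570 and 630 nm.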
Background: Tetrazolium assays rely on reduction of a dye to a coloured formazan, in cell work by metabolically active cells.

A short description of experiment [3]: Displacement of [3H]-DTG from sigma 2-type opioid receptor in rat liver membrane in presence of (+)-pentazocine. It counts as cell membranes. The essentials:
as §1

The test system of experiment [4] is PC-3. Nature of the experiment: Cytotoxicity against human PC3 cells assessed as LDH release after 24 hrs. The class given is functional, cell-based. Particulars: PC-3, 24 h. The essentials: (§2)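 PC-3 cells exposed to test compound for 24 h at 37 °C, 5% CO2. LDH release into the medium was measured fluorimetrically (ex 560/em 590 nm) after 10 min with substrate mix at room temperature, then stop solution. Total LDH taken from lysed untreated wells. % cytotoxicity = 100 × (treated medium LDH − background)/(total LDH − background).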
(LDH in the medium is a marker of cell lysis.)

Experiment [5] deals with PC-3. Nature of the experiment: Antiproliferative activity against human PC3 cells expressing EBP at 100 uM after 48 hrs by MTT assay. It counts as functional. The following applies: PC-3, 48 h. The essentials: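 PC-3 human prostate cancer cells grown in RPMI 1640 with 10% FBS, 2 mM glutamine and penicillin/streptomycin at 37 °C under 5% CO₂. Seeded at 10 000 cells/well, then dosed the next day with solvent (ethanol, DMSO) controls. Incubated 48 h. MTT 0.5 mg/mL added for 3 h at 37 °C, formazan dissolved in DMSO, absorbance read at 570 and 630 nm. Percent inhibition at 100 µM, n ≥ 2 separate experiments.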

Experiment [6] concerns PC-3. Nature of the experiment: Cytotoxicity against human PC3 cells assessed as LDH release at 100 uM after 24 hrs relative to untreated control. The class given is functional. The essentials: as §2
Experiment [7] deals with T2, Adrenergic receptor alpha-1 (Rattus norvegicus, UniProt P15823+P23944+P43140).
T2 sequence (P15823 whole entry): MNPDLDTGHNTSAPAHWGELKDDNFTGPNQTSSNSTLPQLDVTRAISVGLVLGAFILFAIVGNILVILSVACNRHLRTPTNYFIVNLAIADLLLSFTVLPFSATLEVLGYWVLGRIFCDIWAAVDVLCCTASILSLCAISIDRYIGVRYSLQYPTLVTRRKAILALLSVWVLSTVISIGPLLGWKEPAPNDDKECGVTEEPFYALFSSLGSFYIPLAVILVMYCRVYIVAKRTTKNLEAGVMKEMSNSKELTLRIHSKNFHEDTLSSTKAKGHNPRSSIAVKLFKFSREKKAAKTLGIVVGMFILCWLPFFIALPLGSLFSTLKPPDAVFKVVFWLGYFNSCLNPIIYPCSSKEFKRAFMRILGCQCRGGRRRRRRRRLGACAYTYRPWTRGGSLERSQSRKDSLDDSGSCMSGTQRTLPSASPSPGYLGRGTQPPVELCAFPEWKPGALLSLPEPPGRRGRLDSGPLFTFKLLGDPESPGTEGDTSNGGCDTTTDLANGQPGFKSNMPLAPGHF
T2 sequence (P23944 whole entry): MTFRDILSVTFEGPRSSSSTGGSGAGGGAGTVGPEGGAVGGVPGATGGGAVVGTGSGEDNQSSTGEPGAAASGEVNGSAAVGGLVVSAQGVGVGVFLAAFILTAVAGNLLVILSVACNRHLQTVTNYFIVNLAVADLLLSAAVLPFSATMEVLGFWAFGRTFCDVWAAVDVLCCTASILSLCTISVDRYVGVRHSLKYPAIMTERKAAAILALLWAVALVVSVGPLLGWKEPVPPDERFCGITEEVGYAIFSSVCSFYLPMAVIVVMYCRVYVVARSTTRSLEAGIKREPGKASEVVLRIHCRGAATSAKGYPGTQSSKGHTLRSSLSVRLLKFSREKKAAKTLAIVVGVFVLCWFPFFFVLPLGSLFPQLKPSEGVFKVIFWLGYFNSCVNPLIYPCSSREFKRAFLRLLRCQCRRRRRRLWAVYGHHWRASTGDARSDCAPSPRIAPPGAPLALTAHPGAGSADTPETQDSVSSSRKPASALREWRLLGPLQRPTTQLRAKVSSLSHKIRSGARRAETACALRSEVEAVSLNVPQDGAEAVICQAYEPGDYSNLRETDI
T2 sequence (P43140 whole entry): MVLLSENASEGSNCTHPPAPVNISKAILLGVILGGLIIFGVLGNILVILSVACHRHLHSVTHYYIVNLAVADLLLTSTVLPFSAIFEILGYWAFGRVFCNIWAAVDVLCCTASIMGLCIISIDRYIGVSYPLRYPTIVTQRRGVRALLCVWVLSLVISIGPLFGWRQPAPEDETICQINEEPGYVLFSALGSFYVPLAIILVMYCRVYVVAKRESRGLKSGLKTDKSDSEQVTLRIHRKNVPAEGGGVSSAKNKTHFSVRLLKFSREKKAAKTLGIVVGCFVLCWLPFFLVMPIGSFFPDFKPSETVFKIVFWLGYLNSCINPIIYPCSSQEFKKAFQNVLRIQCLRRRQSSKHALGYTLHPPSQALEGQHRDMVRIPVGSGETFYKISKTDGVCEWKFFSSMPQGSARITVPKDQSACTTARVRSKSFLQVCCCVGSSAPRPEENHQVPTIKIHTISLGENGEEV
The experiment is described as follows: Displacement of [3H]prazosin from adrenergic alpha1 receptor in rat cortical membrane. It counts as cell membranes.

The target in experiment [8] is T3, 5-hydroxytryptamine receptor 1A (Rattus norvegicus, UniProt P19327).
T3 sequence (P19327 whole entry): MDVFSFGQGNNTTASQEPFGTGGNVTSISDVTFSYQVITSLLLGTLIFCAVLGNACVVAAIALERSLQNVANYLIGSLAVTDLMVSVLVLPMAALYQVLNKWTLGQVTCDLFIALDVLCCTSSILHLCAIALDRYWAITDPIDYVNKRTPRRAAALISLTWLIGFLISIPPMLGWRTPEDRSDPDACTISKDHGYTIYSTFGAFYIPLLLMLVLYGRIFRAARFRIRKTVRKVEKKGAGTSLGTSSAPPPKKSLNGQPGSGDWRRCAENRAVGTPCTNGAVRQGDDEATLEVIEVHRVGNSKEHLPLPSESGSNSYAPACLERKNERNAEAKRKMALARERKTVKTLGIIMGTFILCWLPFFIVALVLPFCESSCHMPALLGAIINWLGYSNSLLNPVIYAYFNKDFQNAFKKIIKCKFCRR
Nature of the experiment: Displacement of [3H]8OH-DPAT from 5HT1A receptor in rat hippocampal membrane. The class given is cell membranes, Hippocampus.

The target in another experiment is D(2) dopamine receptor (Rattus norvegicus, UniProt P61169). The experiment is described as follows: Displacement of [3H]spiroperidol from dopamine D2 receptor in rat striatal membrane. The class given is cell membranes, Striatum.
Chain of D(2) dopamine receptor (P61169 whole entry): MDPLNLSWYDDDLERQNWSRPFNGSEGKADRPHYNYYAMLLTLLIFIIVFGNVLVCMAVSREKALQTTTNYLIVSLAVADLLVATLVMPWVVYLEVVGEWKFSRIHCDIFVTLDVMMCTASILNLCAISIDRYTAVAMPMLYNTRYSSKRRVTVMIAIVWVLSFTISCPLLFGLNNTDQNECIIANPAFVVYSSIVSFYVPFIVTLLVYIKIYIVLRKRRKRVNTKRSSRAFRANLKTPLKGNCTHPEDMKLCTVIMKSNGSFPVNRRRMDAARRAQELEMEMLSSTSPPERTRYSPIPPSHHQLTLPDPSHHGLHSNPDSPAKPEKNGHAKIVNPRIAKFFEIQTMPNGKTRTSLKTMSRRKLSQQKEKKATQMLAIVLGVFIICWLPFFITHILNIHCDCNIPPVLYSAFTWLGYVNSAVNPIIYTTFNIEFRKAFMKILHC
In experiment [9] the target is Sigma non-opioid intracellular receptor 1 (Cavia porcellus, UniProt Q60492). The experiment is described as follows: Displacement of [3H](+)-pentazocine from sigma 1 receptor in guinea pig brain membrane without cerebellum. The class given is cell membranes. The essentials:
as §1

The species named for another experiment is Cavia porcellus. The experiment is described as follows: Selectivity ratio of Ki for sigma 1 receptor in guinea pig brain membrane without cerebellum to Ki for EBP in guinea pig liver membrane. It counts as cell membranes.
A short description of experiment [10]: Selectivity ratio of Ki for sigma 2 receptor in rat liver membrane to Ki for EBP in guinea pig liver membrane. It counts as cell membranes.

Chain of Sigma non-opioid intracellular receptor 1 (Q60492 whole entry): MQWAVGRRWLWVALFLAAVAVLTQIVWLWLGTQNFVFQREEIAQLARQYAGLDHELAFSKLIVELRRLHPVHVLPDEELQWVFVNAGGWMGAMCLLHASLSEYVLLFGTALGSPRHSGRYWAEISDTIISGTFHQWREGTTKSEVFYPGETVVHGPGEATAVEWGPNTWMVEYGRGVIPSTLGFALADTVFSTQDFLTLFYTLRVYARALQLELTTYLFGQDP

With `COc1cccc2c1CCCC2CCCN1CCN(C2CCCCC2)CC1` (configuration not stated), the inhibition constant Ki (usually a dissociation constant, usually derived from enzyme kinetics or from competition with a known ligand) came out at 8.38 nM in [1] and 0.34 nM in experiment [3]. Besides, the EC50 (as a rule, the concentration that produces a half-maximal response) in the experiment on PC-3 [2] was determined as 37700 nM; in the experiment on PC-3 [4] it was 64200 nM.
Take `Cc1ccccc1NC(=N)Nc1ccccc1C`: in the experiment with PC-3 [5], testing at 100 µM gave an inhibition of 27%. Further, the Ki was 7660 nM in experiment [1] and 31.1 nM in experiment [3]. In addition, the Activity in the experiment with PC-3 [6] is given as under 10%.
`COc1cccc([C@H]2CC[C@@H](N3CCN(c4ccccc4)CC3)CC2)c1`: the Ki in [7] was determined as 2250 nM; in [1] it was 1710 nM; in experiment [8] it was 183 nM; on D(2) dopamine receptor, 2380 nM. Besides, in the experiment on PC-3 [6], the Activity was under 10%.
Take `COc1cccc([C@H]2CC[C@@H](N3CCN(c4ccccn4)CC3)CC2)c1`: the inhibition constant Ki in [7] was 783 nM; in experiment [9], 178 nM; in experiment [1] it was 45.4 nM; in experiment [8] it was 815 nM; on D(2) dopamine receptor it was over 850 nM; in experiment [3], 36.1 nM. For the same compound, the Activity with PC-3 [6] was under 10%.
For `COc1ccc([C@H]2CC[C@@H](N3CCN(c4ccccn4)CC3)CC2)cc1`, the inhibition constant Ki in [7] turned out to be 786 nM; in experiment [9], 194 nM; in experiment [1], 32.8 nM; in experiment [8], 94 nM; at D(2) dopamine receptor it was 787 nM; in experiment [3], 63.8 nM. For the same compound, the Ratio Ki in the experiment listed under Cavia porcellus turned out to be 4. In addition, the Activity in the experiment with PC-3 [6] was under 10%.
With `COc1ccccc1[C@H]1CC[C@@H](N2CCN(c3ccccn3)CC2)CC1`, the Ki turned out to be 712 nM in experiment [7]; 369 nM in experiment [9]; 8.15 nM in experiment [1]; 480 nM in experiment [8]; 2120 nM at D(2) dopamine receptor; 242 nM in experiment [3]. The values for the Ratio Ki (in [10]; in the experiment filed under Cavia porcellus) were 30 and 45, respectively. The compound also yielded an EC50 in the experiment on PC-3 [2] of 19300 nM. For the same compound, in the experiment on PC-3 [6], the Activity is under 10%.
For `c1ccc(CCN2CCCCC2)cc1`, the Ki stood at 309 nM in experiment [9], 595 nM in experiment [1] and 194 nM in experiment [3]. At 100 µM the inhibition with PC-3 [5] was 30%. Also, the Ratio Ki in experiment [10] worked out at 0.3; in the experiment filed under Cavia porcellus, 0.5. Besides, in the experiment on PC-3 [6], the Activity was under 10%.
In the case of `COc1cccc([C@H]2CC[C@@H](N3CCN(c4cccc5ccccc45)CC3)CC2)c1`, the Ki in experiment [7] came out at 5540 nM; in experiment [9], 240 nM; in experiment [1] it was 16.7 nM; in [8], 74 nM; at D(2) dopamine receptor it was 1310 nM. The Activity in the experiment with PC-3 [6] is given as under 10%.
Take `COc1cccc([C@H]2CC[C@@H](NCCOc3ccccn3)CC2)c1`: the inhibition constant Ki was over 850 nM in experiment [7]; 7.71 nM in [9]; 23.5 nM in experiment [1]; 373 nM in experiment [8]; 783 nM on D(2) dopamine receptor. For the same compound, the Activity in the experiment with PC-3 [6] was under 10%.
